As usually defined, the IC50 is the concentration that inhibits the measured activity by half.

The test system of one experiment is Entamoeba histolytica. As to the kind of experiment: Antiamoebic activity against trophozoite stage of Entamoeba histolytica HM-1:IMSS assessed as growth inhibition after 48 hrs by microdilution method. It is filed as functional, organism-based. In a few lines: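 Axenic log-phase HM1:IMSS trophozoites grown in BI-S-33 medium with 20% calf serum, viability counted by trypan blue, seeded at 10⁵/mL (100 µL per well). Compounds dissolved in 0.1% DMSO, two-fold serial dilutions in medium. Incubated 37 °C, 48 h, then WST-1 added for 4 h at 37 °C, OD 490 nm. IC50 by linear regression of % inhibition versus concentration, duplicate, mean ± SD.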
(In general: In broth dilution the organism is exposed to a series of concentrations in liquid medium.)

The next experiment deals with Vero. As to the kind of experiment: Cytotoxicity against african green monkey Vero cells assessed as cell viability after 48 hrs by WST-1 assay. It is filed as cell-based. The settings on record: Chlorocebus sabaeus. In a few lines: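 VERO cells in MEM with 0.1 mM nonessential amino acids, 1 mM pyruvate and 10% FBS, 37 °C, 5% CO₂. Plated at 10⁴ cells/well, 24 h before dosing. Compounds diluted in complete medium to 0.1–100 µM, 48 h exposure against an untreated control. WST-1 added for 4 h at 37 °C. Quadruplicate, repeated twice, mean ± SD, ANOVA.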
(In general: Formazan colour is commonly taken as a measure of viable cells.)

Experiment [1] in a line: Selectivity index, ratio of IC50 for african green monkey Vero cells to IC50 for trophozoite stage of Entamoeba histolytica HM-1:IMSS. In a few lines:
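Computed as VERO toxicity IC50 divided by the E. histolytica IC50, where each IC50 is the concentration that kills 50% of the respective cells.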

[2] abbreviates: Entamoeba histolytica, HM-1:IMSS, 48 h, read-out: IC50.

Regarding `CCOC(=O)c1ccc2no[n+]([O-])c2c1`, in the experiment with Entamoeba histolytica (setting [2]), the half-maximal inhibitory concentration (IC50) amounted to 221 µM.
Consider `COC(=O)c1ccc2c(c1)[n+]([O-])c(C(=O)c1cccs1)c(C(F)(F)F)[n+]2[O-]`, for which the IC50 in the experiment with Vero is 5.86 µM; in the experiment with Entamoeba histolytica (setting [2]) it was 0.35 µM. Moreover, the “Ratio IC50” value in experiment [1] is given as 16.74.
For the compound `COC(=O)c1ccc2c(c1)[n+]([O-])c(C(=O)c1ccc3ccccc3c1)c(C(F)(F)F)[n+]2[O-]`, the concentration for half-maximal inhibition (IC50) in the experiment with Entamoeba histolytica (setting [2]) was determined as 5.29 µM.
Still for that read-out and setting: as for `CCOC(=O)Cc1c(C(=O)OCC)[n+]([O-])c2cc(C(=O)OC)ccc2[n+]1[O-]`, the figure is 1.91 µM.
Turning to `CCOC(=O)c1ccc2c(c1)[n+]([O-])c(C(=O)OC)c(C)[n+]2[O-]`, the IC50 with Vero is > 100 µM; in the experiment on Entamoeba histolytica (setting [2]), 1.88 µM. For the same compound, the “Ratio IC50” value in experiment [1] is reported as >53.19.
Take `CCOC(=O)c1ccc2c(c1)[n+]([O-])c(C(=O)OCC)c(C)[n+]2[O-]`: the IC50 with Entamoeba histolytica (setting [2]) was 4.18 µM.
`CCOC(=O)c1ccc2c(c1)[n+]([O-])c(C(N)=O)c(C)[n+]2[O-]`: the IC50 with Vero is > 100 µM; in the experiment on Entamoeba histolytica (setting [2]) it was 1.47 µM. The “Ratio IC50” value in experiment [1] was >68.02.
For `CCOC(=O)c1ccc2c(c1)[n+]([O-])c(C(=O)c1ccccc1)c(C)[n+]2[O-]`, in that order: > 100 µM, 1.93 µM and >51.81.
Take `CCOC(=O)c1ccc2c(c1)[n+]([O-])c(C(=O)Nc1ccccc1)c(C)[n+]2[O-]`: the half-maximal inhibitory concentration (IC50) result in the experiment on Entamoeba histolytica is “ND(Insoluble)”.
Still for that read-out and setting: the result for `CCOC(=O)c1ccc2c(c1)[n+]([O-])c(C(=O)OCc1ccccc1)c(C)[n+]2[O-]` reads “ND(Insoluble)”.
On to `CCOC(=O)c1ccc2c(c1)[n+]([O-])c(C(C)=O)c(C(F)(F)F)[n+]2[O-]`, for which the figures for the 50% inhibitory concentration (IC50) with Vero and with Entamoeba histolytica (setting [2]) were 13.1 µM and 1.98 µM, respectively. Further, in experiment [1], the “Ratio IC50” value came out at 6.6.
In the case of `CCOC(=O)c1ccc2c(c1)[n+]([O-])c(C(=O)CC)c(C(F)(F)F)[n+]2[O-]`, the IC50 with Entamoeba histolytica (setting [2]) was 18.1 µM.
With `CCOC(=O)c1ccc2c(c1)[n+]([O-])c(C(=O)c1cccs1)c(C(F)(F)F)[n+]2[O-]`, the concentration for half-maximal inhibition (IC50) in the experiment with Vero is 6.74 µM; in the experiment on Entamoeba histolytica (setting [2]), 2.5 µM. Moreover, in experiment [1], the “Ratio IC50” value came out at 2.69.
For the compound `CCOC(=O)c1ccc2c(c1)[n+]([O-])c(C(=O)c1ccc3ccccc3c1)c(C(F)(F)F)[n+]2[O-]`, the IC50 entry in the experiment on Entamoeba histolytica is on record as “ND(Insoluble)”.
With `CCOC(=O)c1ccc2c(c1)[n+]([O-])c(C(=O)c1ccco1)c(C(F)F)[n+]2[O-]`, the 50% inhibitory concentration (IC50) with Entamoeba histolytica (setting [2]) was 3.81 µM.
On the same count and under the same terms, as for `CCOC(=O)c1ccc2c(c1)[n+]([O-])c(C(=O)OCC)c(-c1ccccc1)[n+]2[O-]`, the figure is 7.13 µM.
In the case of `O=C(O)c1ccc2no[n+]([O-])c2c1`, the IC50 result in the experiment on Entamoeba histolytica is “ND(Insoluble)”.
Consider `COC(=O)c1ccc2no[n+]([O-])c2c1`, for which the IC50 in the experiment with Entamoeba histolytica (setting [2]) was 74.5 µM.
For `COC(=O)c1ccc2c(c1)[n+]([O-])c(C(C)=O)c(C)[n+]2[O-]`, the results for the IC50 with Vero and with Entamoeba histolytica (setting [2]) were > 100 µM and 1.41 µM, respectively. Besides, the “Ratio IC50” value in experiment [1] is given as >70.92.
As for `COC(=O)c1ccc2c(c1)[n+]([O-])c(C(=O)OC)c(C)[n+]2[O-]`, in the experiment with Entamoeba histolytica (setting [2]), the half-inhibitory concentration (IC50) came to 4.17 µM.
On to `CCOC(=O)c1c(C)[n+]([O-])c2ccc(C(=O)OC)cc2[n+]1[O-]`, for which the IC50 in the experiment with Vero was > 100 µM; in the experiment on Entamoeba histolytica (setting [2]), 1.99 µM. In experiment [1], the “Ratio IC50” value was >50.25.
`COC(=O)c1ccc2c(c1)[n+]([O-])c(C(=O)OC(C)(C)C)c(C)[n+]2[O-]`: the half-maximal inhibitory concentration (IC50) entry with Entamoeba histolytica is “ND(Insoluble)”.
Consider `COC(=O)c1ccc2c(c1)[n+]([O-])c(C(=O)c1ccccc1)c(C)[n+]2[O-]`, for which the IC50 in the experiment with Entamoeba histolytica (setting [2]) came out at 3.43 µM.
Still for that read-out and setting: the result for `COC(=O)c1ccc2c(c1)[n+]([O-])c(C(=O)Nc1ccccc1)c(C)[n+]2[O-]` reads 4.14 µM.
The same measure, in the same setting: as for `CCOC(=O)c1c(-c2ccccc2)[n+]([O-])c2ccc(C(=O)OC)cc2[n+]1[O-]`, the figure is 12.2 µM.
As for `COC(=O)c1ccc2c(c1)[n+]([O-])c(C(C)=O)c(C(F)(F)F)[n+]2[O-]`, the IC50 in the experiment on Vero was 3.28 µM; in the experiment with Entamoeba histolytica (setting [2]) it was 1.53 µM. Besides, the “Ratio IC50” value in experiment [1] is listed as 2.14.
The corresponding values for `COC(=O)c1ccc2c(c1)[n+]([O-])c(C(=O)C(C)C)c(C(F)(F)F)[n+]2[O-]` are 6.97 µM, 1.88 µM and 3.7.
In the case of `COC(=O)c1ccc2c(c1)[n+]([O-])c(C(=O)c1ccccc1)c(C(F)(F)F)[n+]2[O-]`, the IC50 in the experiment with Entamoeba histolytica (setting [2]) came to 6.07 µM.
Same read-out and setting: the result for `[O-][n+]1onc2ccccc21` [BENZO[C][1,2,5]OXADIAZOLE 1-OXIDE] reads 12 µM.
Turning to `Cc1ncc([N+](=O)[O-])n1CCO` [METRONIDAZOLE], the results for the IC50 in the experiment on Vero and in the experiment with Entamoeba histolytica (setting [2]) were > 100 µM and 4.5 µM, respectively. For the same compound, the “Ratio IC50” value in experiment [1] is >22.22.
For `CC(=O)Oc1ccccc1C(=O)Nc1ncc([N+](=O)[O-])s1` [NITAZOXANIDE], in that order: 10.7 µM, 3.9 µM and 2.75.
